Results taken from ChEMBL document CHEMBL1149910, “2-(6-aryl-3(Z)-hexen-1,5-diynyl)anilines as a new class of potent antitubulin agents” (J Med Chem, 2008).
Calls of active or inactive are those of the source. The rule behind the calls is not given here.

Assays:
SK-MEL-5 = assay: Cytotoxicity against human SK-MEL5 cells; format: functional
Procedure, shortened: (§1)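 Tested in the NCI in vitro antitumor screening protocol across a tumor cell line panel. GI₅₀ is the concentration producing a 50% reduction in cell growth.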

MDA-MB-231 [1] = assay: Cell cycle arrest in human MDA-MB-231 cells assessed as accumulation of 4N cells at 36.0 uM after 72 hrs by flow cytometry; format: functional
A549 = assay: Cytotoxicity against human A549/ATCC cells; format: functional; procedure, shortened: as §1
MDA-MB-231 [2] = assay: Cell cycle arrest in human MDA-MB-231 cells assessed as accumulation of >4N cells at 9.0 uM after 72 hrs by flow cytometry; format: functional
Procedure, shortened: (§2)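 MDA-MB-231/ATCC cells were grown in DMEM with 10% fetal bovine serum, […], 1% nonessential amino acids, penicillin and streptomycin at 37 °C in 5% CO₂. They were exposed to 3.6, 9.0, 18, 27 or 36 µM for 24 or 72 h, with colchicine as control. DNA content was then read by flow cytometry, and […] cells were scored.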

UO-31 = assay: Cytotoxicity against human UO31 cells; format: functional
Procedure, shortened: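 NCI in vitro antitumor screening protocol; GI50 taken as the concentration giving 50% reduction in cell growth.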

BT-549 = assay: Cytotoxicity against human BT549 cells; format: functional; procedure, shortened: as §1
SW-620 = assay: Cytotoxicity against human SW620 cells; format: functional; procedure, shortened: as §1
MDA-MB-231 [3] = assay: Cell cycle arrest in human MDA-MB-231 cells assessed as accumulation of >4N cells at 27.0 uM after 24 hrs by flow cytometry; format: functional
SK-OV-3 = assay: Cytotoxicity against human SK-OV3 cells; format: functional; procedure, shortened: as §1
[4] = Cytotoxicity against human […] cells; format: functional; procedure, shortened: as §1
MDA-MB-231 [5] = assay: Effect on microtubule depolymerization in human MDA-MB-231 cells at 18 uM after 2 hrs; format: functional, cell-based
Procedure, shortened: (§3)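 MDA-MB-231/ATCC cells grown on glass coverslips (1 × 10⁴ cells) for 24 h, then exposed to 3.6, 9, 18, 27 or 36 µM at 37 °C for 2 h. Fixed in 4% paraformaldehyde, permeabilized with Triton X-100, and immunostained for α-tubulin and ninein with DAPI counterstain. Interphase microtubule networks compared with untreated cells by confocal microscopy.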

MDA-MB-231 [6] = assay: Cell cycle arrest in human MDA-MB-231 cells assessed as accumulation of 4N cells at 18.0 uM after 72 hrs by flow cytometry; format: functional
MDA-MB-231 [7] = assay: Effect on microtubule depolymerization in human MDA-MB-231 cells assessed as disorganized microtubule cytoskeleton at 9 uM after 2 hrs relative to control; format: functional, cell-based; procedure, shortened: as §3
Hs-578T = assay: Cytotoxicity against human HS578T cells; format: functional; procedure, shortened: as §1
U-251 = assay: Cytotoxicity against human U251 cells; format: functional; procedure, shortened: as §1
PC-3 = assay: Cytotoxicity against human PC3 cells; format: functional; procedure, shortened: as §1
RXF 393 = assay: Cytotoxicity against human RXF393 cells; format: functional; procedure, shortened: as §1
MDA-MB-231 [8] = assay: Cell cycle arrest in human MDA-MB-231 cells assessed as accumulation of 2N cells at 18.0 uM after 72 hrs by flow cytometry; format: functional
SNB-75 = assay: Cytotoxicity against human SNB75 cells; format: functional; procedure, shortened: as §1
MDA-MB-231 [9] = assay: Cell cycle arrest in human MDA-MB-231 cells assessed as accumulation at sub-G1 phase at 3.6 uM after 72 hrs by flow cytometry; format: functional
MDA-MB-231 [10] = assay: Cytotoxicity against human MDA-MB-231 cells; format: functional; procedure, shortened: as §1
[11] = tested on: MDA-MB-231 (Homo sapiens); assay: Induction of apoptosis in human MDA-MB-231 cells assessed as induction of caspase 3 activation at 36 uM after 72 hrs by colorimetric assay relative to control
OVCAR-5 = assay: Cytotoxicity against human OVCAR5 cells; format: functional; procedure, shortened: as §1
MDA-MB-231 [12] = assay: Effect on microtubule depolymerization in human MDA-MB-231 cells at 36 uM after 2 hrs; format: functional, cell-based; procedure, shortened: as §3
MDA-MB-231 [13] = assay: Cell cycle arrest in human MDA-MB-231 cells assessed as accumulation of >4N cells at 9.0 uM after 24 hrs by flow cytometry; format: functional; procedure, shortened: as §2
MDA-MB-231 [14] = assay: Cell cycle arrest in human MDA-MB-231 cells assessed as accumulation of 4N cells at 18.0 uM after 24 hrs by flow cytometry; format: functional
NCI-H522 = assay: Cytotoxicity against human NCI-H522 cells; format: functional; procedure, shortened: as §1
NCI-H23 = assay: Cytotoxicity against human NCI-H23 cells; format: functional; procedure, shortened: as §1
HOP-92 = assay: Cytotoxicity against human HOP92 cells; format: functional; procedure, shortened: as §1
DU-145 = assay: Cytotoxicity against human DU145 cells; format: functional; procedure, shortened: as §1
HCT-116 = assay: Cytotoxicity against human HCT116 cells; format: functional; procedure, shortened: as §1
MDA-MB-231 [15] = assay: Cell cycle arrest in human MDA-MB-231 cells assessed as accumulation of >4N cells at 36.0 uM after 24 hrs by flow cytometry; format: functional
MDA-MB-231 [16] = assay: Cell cycle arrest in human MDA-MB-231 cells assessed as accumulation at sub-G1 phase at 18.0 uM after 72 hrs by flow cytometry; format: functional
MDA-MB-231 [17] = assay: Cell cycle arrest in human MDA-MB-231 cells assessed as accumulation of >4N cells at 3.6 uM after 72 hrs by flow cytometry; format: functional
MDA-MB-231 [18] = assay: Cell cycle arrest in human MDA-MB-231 cells assessed as accumulation of >4N cells at 18.0 uM after 24 hrs by flow cytometry; format: functional
OVCAR-3 = assay: Cytotoxicity against human OVCAR-3 cells; format: functional; procedure, shortened: as §1
MDA-MB-231 [19] = assay: Cell cycle arrest in human MDA-MB-231 cells assessed as accumulation of >4N cells at 18.0 uM after 72 hrs by flow cytometry; format: functional
MDA-MB-231 [20] = assay: Effect on microtubule depolymerization in human MDA-MB-231 cells at 27 uM after 2 hrs; format: functional, cell-based; procedure, shortened: as §3
[21] = read-out: LC50 (the source's name)

SMILES: Nc1ccccc1C#C/C=C\C#Cc1ccccc1C(F)(F)F
- GI50 (SK-MEL-5): 0.541 µM
- TGI (SK-MEL-5): 15 µM
- CC50 (SK-MEL-5; [21]): 42.2 µM
- Activity (MDA-MB-231 [1]): 14.5%
- GI50 (A549): 0.745 µM
- TGI (A549): 15.2 µM
- CC50 (A549; [21]): 59.5 µM
- Activity (MDA-MB-231 [2]): 18%
- GI50 (UO-31): 3.06 µM
- TGI (UO-31): 25.1 µM
- CC50 (UO-31; [21]): 94.9 µM
- GI50 (BT-549): 0.699 µM
- TGI (BT-549): 17.3 µM
- CC50 (BT-549; [21]): 43.4 µM
- GI50 (SW-620): 0.479 µM
- TGI (SW-620): 19.7 µM
- CC50 (SW-620; [21]): 69.2 µM
- Activity (MDA-MB-231 [3]): 35.3%
- GI50 (SK-OV-3): 0.888 µM
- TGI (SK-OV-3): 24.7 µM
- CC50 (SK-OV-3; [21]): 98.7 µM
- GI50 [4]: 0.746 µM
- TGI [4]: > 100 µM
- CC50 [4, 21]: > 100 µM
- Activity (MDA-MB-231 [5]): Active
- Activity (MDA-MB-231 [6]): 17.4%
- Activity (MDA-MB-231 [7]): Active
- GI50 (Hs-578T): 0.501 µM
- TGI (Hs-578T): 28.9 µM
- CC50 (Hs-578T; [21]): > 100 µM
- GI50 (U-251): 0.666 µM
- TGI (U-251): 17.5 µM
- CC50 (U-251; [21]): 45.4 µM
- GI50 (PC-3): 2.35 µM
- TGI (PC-3): 24.9 µM
- CC50 (PC-3; [21]): 94.2 µM
- GI50 (RXF 393): 0.808 µM
- TGI (RXF 393): 4.62 µM
- CC50 (RXF 393; [21]): 30.5 µM
- Activity (MDA-MB-231 [8]): 7.1%
- TGI (SNB-75): 18.8 µM
- GI50 (SNB-75; read-out: GI50): 0.0869 µM
- CC50 (SNB-75; [21]): 100 µM
- GI50 (SNB-75; read-out: pGI50 (converted)): 0.0794 µM
- Activity (MDA-MB-231 [9]): 47.2%
- GI50 (MDA-MB-231 [10]): 0.398 µM
- fold change (FC) [11]: 3.4
- GI50 (OVCAR-5): 1.35 µM
- TGI (OVCAR-5): 7.02 µM
- CC50 (OVCAR-5; [21]): 37.5 µM
- Activity (MDA-MB-231 [12]): Active
- Activity (MDA-MB-231 [13]): 34%
- Activity (MDA-MB-231 [14]): 31.9%
- GI50 (NCI-H522): 0.597 µM
- TGI (NCI-H522): 12.2 µM
- CC50 (NCI-H522; [21]): 51.2 µM
- GI50 (NCI-H23): 0.273 µM
- TGI (NCI-H23): 1.89 µM
- CC50 (NCI-H23; [21]): 47.8 µM
- GI50 (HOP-92): 20.4 µM
- TGI (HOP-92): 48.6 µM
- CC50 (HOP-92; [21]): > 100 µM
- GI50 (DU-145): 3.08 µM
- TGI (DU-145): 18.4 µM
- CC50 (DU-145; [21]): 48.5 µM
- GI50 (HCT-116): 0.423 µM
- TGI (HCT-116): 12.5 µM
- CC50 (HCT-116; [21]): 47.4 µM
- Activity (MDA-MB-231 [15]): 36.3%
- Activity (MDA-MB-231 [16]): 62.5%
- Activity (MDA-MB-231 [17]): 10.3%
- Activity (MDA-MB-231 [18]): 35.1%
- GI50 (OVCAR-3): 0.631 µM
- Activity (MDA-MB-231 [19]): 13%
- Activity (MDA-MB-231 [20]): Active
